In brackets after ≈: the same amount, converted by molar mass.

As a reminder, the IC50 is the midpoint of a concentration-inhibition curve. One may read the MIC as the least concentration at which growth counts as inhibited. A higher MIC goes with a less susceptible organism. One may read the CC50 as the concentration that lowers cell viability or growth by half. The low end stands for harm at low concentration, the high end for better tolerance by the cells.

Data set [1] is described as follows: Drug level in DTT containing buffer treated with 3-((5-Phenyl-1,3,4-oxadiazol-2-yl)thio)benzo[b]thiophene-1,1-dioxide by LC-MS analysis. Type of data set: physicochemical.
For data set [2], the target named is Inosine-5'-monophosphate dehydrogenase 2 (Homo sapiens, UniProt P12268). In words: Inhibition of recombinant human His-tagged IMPDH2 expressed in Escherichia coli BL21 (DE3) using IMP as substrate in presence of NAD.
Another data set deals with Cryptococcus neoformans. The experiment in a line: Antifungal activity against Cryptococcus neoformans after 24 hrs by two fold serial dilution method.
Data set [3] is described as follows: Cytotoxicity against HEK293 cells after 24 hrs by resazurin dye-based fluorescence analysis. Format: cell-based. Conditions: human. In outline:
(§1)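 Cells seeded at 3000 per well in DMEM with 10% FBS. Compound […], applied as a 2-fold dilution series mixed directly with the cells. Incubated 24 h at 37 °C in 5% CO2, then 10 µM resazurin was added for 3 h. Fluorescence read at ex/em 560/590 nm. DMSO served as negative control.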
In general terms: The colour change of resazurin is a common sign of viable cells or microbes.

The nature of data set [4]: Cytotoxicity against human HepG2 cells after 24 hrs by resazurin dye-based fluorescence analysis. Format: cell-based. The method, boiled down:
as §1

Data set [5] concerns the target Inosine-5'-monophosphate dehydrogenase 1 (Homo sapiens, UniProt P20839). In words: Inhibition of recombinant human His-tagged IMPDH1 expressed in Escherichia coli BL21 (DE3) using IMP as substrate in presence of NAD. The method, boiled down: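 His-tag-cleaved human IMPDH from E. coli BL21(DE3) pLysS at 0.2 µM. NAD 100 µM, IMP 125 µM; reaction started with IMP. NADH followed at 340 nm. Compounds tested 30 to 0.93 µM. IC50 from variable-slope fit normalized to no-inhibitor and 20 µM MPA controls; n ≥ 3.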

The target of data set [6] is Inosine-5'-monophosphate dehydrogenase (Cryptococcus neoformans var. neoformans serotype D (strain JEC21 /ATCC MYA-565) (Filobasidiella neoformans), UniProt Q5KP44). The experiment in a line: Inhibition of recombinant Cryptococcus neoformans His-tagged IMPDH expressed in Escherichia coli BL21 (DE3) using IMP as substrate in presence of NAD. In outline: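 Recombinant C. neoformans IMPDH (E. coli BL21(DE3) pLysS) at 0.2 µM. IMP and NAD each 500 µM; reaction started with IMP. NADH followed at 340 nm. Compounds tested 20 to 0.02 µM. % activity normalized to no-inhibitor and 20 µM MPA controls, fitted by variable-slope dose-response; n ≥ 3.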
Inosine-5'-monophosphate dehydrogenase, sequence (Q5KP44 whole entry): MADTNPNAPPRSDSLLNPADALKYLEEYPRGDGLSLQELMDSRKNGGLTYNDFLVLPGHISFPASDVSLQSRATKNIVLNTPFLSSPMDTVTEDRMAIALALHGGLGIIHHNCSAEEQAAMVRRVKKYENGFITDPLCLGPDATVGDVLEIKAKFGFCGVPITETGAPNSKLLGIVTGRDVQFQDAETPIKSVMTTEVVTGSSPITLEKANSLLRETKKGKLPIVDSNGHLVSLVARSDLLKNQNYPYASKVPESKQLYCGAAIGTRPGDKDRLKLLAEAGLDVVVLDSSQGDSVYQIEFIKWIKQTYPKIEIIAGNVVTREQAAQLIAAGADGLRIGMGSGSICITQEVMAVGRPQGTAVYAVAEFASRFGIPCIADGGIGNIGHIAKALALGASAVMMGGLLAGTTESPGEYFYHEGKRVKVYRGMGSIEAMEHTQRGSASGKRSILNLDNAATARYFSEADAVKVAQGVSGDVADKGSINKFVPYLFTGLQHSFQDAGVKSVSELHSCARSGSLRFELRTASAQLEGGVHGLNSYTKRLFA

The subject of the next data set is Candida albicans. The experiment in a line: Antifungal activity against Candida albicans after 24 hrs by OD530 reading based two fold serial dilution method.
Data set [7] is described as follows: Drug metabolism in DTT containing buffer assessed as formation of 5-phenyl-1,3,4-oxadiazole-2-thiol by LC-MS analysis. Format: physicochemical.

Inosine-5'-monophosphate dehydrogenase 1, sequence (P20839 whole entry): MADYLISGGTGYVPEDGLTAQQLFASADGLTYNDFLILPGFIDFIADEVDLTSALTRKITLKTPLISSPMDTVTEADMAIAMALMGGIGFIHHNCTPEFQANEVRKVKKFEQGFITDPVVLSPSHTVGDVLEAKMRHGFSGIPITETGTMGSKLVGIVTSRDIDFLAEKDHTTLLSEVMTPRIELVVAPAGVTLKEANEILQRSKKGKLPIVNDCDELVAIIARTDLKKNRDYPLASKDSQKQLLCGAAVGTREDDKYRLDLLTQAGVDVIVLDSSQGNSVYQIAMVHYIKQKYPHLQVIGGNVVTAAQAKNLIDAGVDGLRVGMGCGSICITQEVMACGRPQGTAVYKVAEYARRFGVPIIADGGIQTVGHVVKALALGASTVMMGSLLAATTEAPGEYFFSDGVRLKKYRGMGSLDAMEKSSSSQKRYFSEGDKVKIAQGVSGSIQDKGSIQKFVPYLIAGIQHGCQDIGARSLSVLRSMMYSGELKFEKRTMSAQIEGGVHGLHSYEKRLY

Take `S=c1[nH]nc(-c2ccccc2)o1`: in [1], the Drug metabolism result is “Metabolite_Detected”.

On to `O=S1(=O)C=C(Sc2nnc(-c3ccccc3)o2)c2ccccc21`, for which the IC50 came to 2100 nM in data set [2], 5.6 µM in data set [5] and 370 nM in data set [6]. Besides, the MIC in the data set on Cryptococcus neoformans and with Candida albicans was 6 µM (≈ 2.05 µg/mL) throughout. Further, the CC50 at 24 h in [3] is 3 µM; in data set [4] it was 20 µM. Besides, the Drug metabolism result in data set [7] is given as “Metabolite_Detected”.

For the compound `O=S1(=O)C=C(Sc2nnc(-c3ccncc3)o2)c2ccccc21`, the half-inhibitory concentration (IC50) was determined as 2100 nM in data set [2], 8.6 µM in data set [5] and 760 nM in [6]. The values for the minimum inhibitory concentration (MIC) in the data set on Cryptococcus neoformans and in the data set with Candida albicans were 9 µM (≈ 3.09 µg/mL) and 6 µM (≈ 2.06 µg/mL), respectively. Further, the 50% cytotoxic concentration (CC50) at 24 h in [3] is 4 µM; in [4], 17 µM.

For the compound `O=S1(=O)C=C(Sc2nnc(-c3ccc(Cl)cc3)o2)c2ccccc21`, the IC50 in data set [2] was 1500 nM; in [5], 11.1 µM; in data set [6] it was 490 nM. Further, the minimal inhibitory concentration (MIC) against Cryptococcus neoformans came to 16 µM (≈ 6.03 µg/mL); in the data set on Candida albicans it was 167 µM (≈ 62.9 µg/mL). Moreover, the results for the CC50 at 24 h in [3] and in data set [4] were 3 µM and 22 µM, respectively.

`COc1ccc(-c2nnc(SC3=CS(=O)(=O)c4ccccc43)o2)cc1`: the IC50 in [2] was more than 30000 nM; in data set [5] it was more than 30 µM; in data set [6], 1700 nM. In addition, the minimum inhibitory concentration (MIC) in the data set with Cryptococcus neoformans and in the data set on Candida albicans was 172 µM (≈ 64.1 µg/mL) each time. For the same compound, the cytotoxic concentration (CC50) at 24 h in [3] was 2 µM; in [4] it was 22 µM.

With `Cc1ccc(-c2nnc(SC3=CS(=O)(=O)c4ccccc43)o2)cc1`, the values for the IC50 in [2], in data set [5] and in data set [6] were 5700 nM, 20.3 µM and 410 nM, respectively. For the same compound, the MIC with Cryptococcus neoformans was determined as 22 µM (≈ 7.84 µg/mL); against Candida albicans, 90 µM (≈ 32.1 µg/mL). Also, the CC50 at 24 h in data set [3] was 3 µM; in [4] it was 31 µM.

As to `COC(=O)c1ccc(-c2nnc(SC3=CS(=O)(=O)c4ccccc43)o2)cc1`, the IC50 in [2] is more than 30000 nM; in [5] it was more than 30 µM; in data set [6], 340 nM. The minimum inhibitory concentration (MIC) is 60 µM (≈ 24 µg/mL) in the data set on Cryptococcus neoformans and more than 160 µM in the data set on Candida albicans. The CC50 at 24 h in data set [3] is 4 µM; in data set [4], 18 µM.

With `COc1cccc(-c2nnc(SC3=CS(=O)(=O)c4ccccc43)o2)c1`, the IC50 in [2] turned out to be 1200 nM; in data set [5], 4.3 µM; in data set [6], 150 nM. In addition, the minimum inhibitory concentration (MIC) in the data set with Cryptococcus neoformans stood at 8 µM (≈ 2.98 µg/mL); in the data set with Candida albicans, 172 µM (≈ 64.1 µg/mL). Moreover, the CC50 at 24 h came to 3 µM in data set [3] and 20 µM in [4].

Take `O=S1(=O)C=C(Sc2nnc(-c3ccccn3)o2)c2ccccc21`: the results for the half-inhibitory concentration (IC50) in data set [2], in data set [5] and in data set [6] were 4200 nM, 13.2 µM and 1060 nM, respectively. Moreover, the MIC was determined as 6 µM (≈ 2.06 µg/mL) with Cryptococcus neoformans and 4 µM (≈ 1.37 µg/mL) with Candida albicans. In addition, the CC50 at 24 h in data set [3] amounted to 5 µM; in data set [4] it was 24 µM.

Regarding `O=S1(=O)C=C(Sc2nnc(-c3cccc(Cl)c3)o2)c2ccccc21`, the IC50 in data set [2] amounted to 1600 nM; in data set [5], 10.1 µM; in data set [6] it was 400 nM. Moreover, the MIC with Cryptococcus neoformans amounted to 6 µM (≈ 2.26 µg/mL); against Candida albicans, 167 µM (≈ 62.9 µg/mL). The CC50 at 24 h in data set [3] stood at 6 µM; in [4] it was 27 µM.

Regarding `COc1ccccc1-c1nnc(SC2=CS(=O)(=O)c3ccccc32)o1`, the IC50 in data set [2] worked out at 3200 nM; in data set [5] it was 9.9 µM; in data set [6] it was 480 nM. For the same compound, the values for the minimal inhibitory concentration (MIC) with Cryptococcus neoformans and against Candida albicans were 64 µM (≈ 23.8 µg/mL) and 172 µM (≈ 64.1 µg/mL), respectively. Moreover, the half-maximal cytotoxic concentration (CC50) at 24 h amounted to 3 µM in [3] and 16 µM in [4].

On to `O=S1(=O)C=C(Sc2nnc(C3CCCCC3)o2)c2ccccc21`, for which the results for the half-maximal inhibitory concentration (IC50) in data set [2], in [5] and in [6] were 2200 nM, 7.6 µM and 670 nM, respectively. Moreover, the values for the minimum inhibitory concentration (MIC) in the data set with Cryptococcus neoformans and against Candida albicans were 7 µM (≈ 2.44 µg/mL) and 46 µM (≈ 16 µg/mL), respectively. Further, the cytotoxic concentration (CC50) at 24 h in [3] was 3 µM; in [4] it was 15 µM.

As for `O=S1(=O)C=C(Sc2nnc(-c3ccccc3Cl)o2)c2ccccc21`, the half-maximal inhibitory concentration (IC50) in [2] came out at 1200 nM; in [5], 7.2 µM; in data set [6], 230 nM. The results for the minimal inhibitory concentration (MIC) in the data set with Cryptococcus neoformans and in the data set on Candida albicans were 6 µM (≈ 2.26 µg/mL) and 167 µM (≈ 62.9 µg/mL), respectively. The half-maximal cytotoxic concentration (CC50) at 24 h in [3] came out at 4 µM; in data set [4], 25 µM.

Consider `Nc1ccc(-c2nnc(SC3=CS(=O)(=O)c4ccccc43)o2)cc1`, for which the figures for the IC50 in data set [2], in [5] and in data set [6] were 4500 nM, 13.8 µM and 1010 nM, respectively. Besides, the MIC with Cryptococcus neoformans is 33 µM (≈ 11.8 µg/mL); with Candida albicans, more than 179 µM. Also, the CC50 at 24 h was 4 µM in data set [3] and 24 µM in data set [4].

As to `O=S1(=O)C=C(Sc2nnc(-c3cccnc3)o2)c2ccccc21`, the figures for the IC50 in data set [2], in data set [5] and in data set [6] were 2600 nM, 6.3 µM and 590 nM, respectively. Moreover, the MIC in the data set with Cryptococcus neoformans and in the data set with Candida albicans was 4 µM (≈ 1.37 µg/mL) throughout. The CC50 at 24 h in data set [3] worked out at 4 µM; in [4], 14 µM.

Turning to `CC(=O)Nc1ccc(-c2nnc(SC3=CS(=O)(=O)c4ccccc43)o2)cc1`, the concentration for half-maximal inhibition (IC50) in data set [2] turned out to be 4400 nM; in data set [5], 20.4 µM; in data set [6] it was 160 nM. Also, the MIC in the data set with Cryptococcus neoformans and against Candida albicans was more than 160 µM throughout. The CC50 at 24 h turned out to be 4 µM in data set [3] and 31 µM in data set [4].

In the case of `C[C@@H]1[C@H](O)[C@@H](C)/C=C/C=C/C=C/C=C/C=C/C=C/C=C/[C@H](O[C@@H]2O[C@H](C)[C@@H](O)[C@H](N)[C@@H]2O)C[C@@H]2O[C@](O)(C[C@@H](O)C[C@@H](O)[C@H](O)CC[C@@H](O)C[C@@H](O)CC(=O)O[C@H]1C)C[C@H](O)[C@H]2C(=O)O` [AMPHOTERICIN B], the MIC against Cryptococcus neoformans was determined as 0.25 µM (≈ 0.231 µg/mL); against Candida albicans, 0.18 µM (≈ 0.166 µg/mL).

`OC(Cn1cncn1)(Cn1cncn1)c1ccc(F)cc1F` [FLUCONAZOLE]: the MIC in the data set with Cryptococcus neoformans stood at 0.3 µM (≈ 0.0919 µg/mL); in the data set on Candida albicans it was 8 µM (≈ 2.45 µg/mL).

On to `COc1c(C)c2c(c(O)c1C/C=C(\C)CCC(=O)O)C(=O)OC2` [MYCOPHENOLIC ACID], for which the IC50 was determined as 0.26 µM in [5] and 120 nM in data set [6].

For the compound `CC/C(=C(\c1ccccc1)c1ccc(OCCN(C)C)cc1)c1ccccc1` [TAMOXIFEN], the 50% cytotoxic concentration (CC50) at 24 h amounted to […] in data set [3] and […] in data set [4].

The values are drawn from ChEMBL document CHEMBL4265991 (Bioorg Med Chem, 2018).
